Here are results for four compounds from ChEMBL document CHEMBL1127501, “TcO(PnA.O-1-(2-nitroimidazole)) [BMS-181321], a new technetium-containing nitroimidazole complex for imaging hypoxia: synthesis, characterization, and xanthine oxidase-catalyzed reduction” (J Med Chem, 1994).

Series [1] relates to xanthine oxidase. Description: Half life for the nitro group loss in xanthine oxidase enzyme assay in 0.2%DMF at 0.1 mM. In kind it is ADME. The method, boiled down: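 Anaerobic assay in argon-purged, septum-sealed cuvette: 100 µM nitro compound, 4 mM hypoxanthine, 0.2 units/mL bovine milk xanthine oxidase, 0.1 M phosphate/EDTA pH 7.4, 0.2% DMF final. Nitro absorbance at 326 nm read every 5 min and converted to concentration. Half-life taken from plots of log[% remaining] vs time.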

The subject of series [2] is xanthine oxidase. Description: (§1) Half life for the nitro group loss in xanthine oxidase enzyme assay in 5%DMF at 0.1 mM.
In series [3] the target is Xanthine dehydrogenase/oxidase (Bos taurus, UniProt P80457). Description: Reaction rate was evaluated for the compound with hypoxanthine as reducing substrate in 5% DMF expressed as nM/min/unit XOD.
Xanthine dehydrogenase/oxidase, sequence (P80457 whole entry): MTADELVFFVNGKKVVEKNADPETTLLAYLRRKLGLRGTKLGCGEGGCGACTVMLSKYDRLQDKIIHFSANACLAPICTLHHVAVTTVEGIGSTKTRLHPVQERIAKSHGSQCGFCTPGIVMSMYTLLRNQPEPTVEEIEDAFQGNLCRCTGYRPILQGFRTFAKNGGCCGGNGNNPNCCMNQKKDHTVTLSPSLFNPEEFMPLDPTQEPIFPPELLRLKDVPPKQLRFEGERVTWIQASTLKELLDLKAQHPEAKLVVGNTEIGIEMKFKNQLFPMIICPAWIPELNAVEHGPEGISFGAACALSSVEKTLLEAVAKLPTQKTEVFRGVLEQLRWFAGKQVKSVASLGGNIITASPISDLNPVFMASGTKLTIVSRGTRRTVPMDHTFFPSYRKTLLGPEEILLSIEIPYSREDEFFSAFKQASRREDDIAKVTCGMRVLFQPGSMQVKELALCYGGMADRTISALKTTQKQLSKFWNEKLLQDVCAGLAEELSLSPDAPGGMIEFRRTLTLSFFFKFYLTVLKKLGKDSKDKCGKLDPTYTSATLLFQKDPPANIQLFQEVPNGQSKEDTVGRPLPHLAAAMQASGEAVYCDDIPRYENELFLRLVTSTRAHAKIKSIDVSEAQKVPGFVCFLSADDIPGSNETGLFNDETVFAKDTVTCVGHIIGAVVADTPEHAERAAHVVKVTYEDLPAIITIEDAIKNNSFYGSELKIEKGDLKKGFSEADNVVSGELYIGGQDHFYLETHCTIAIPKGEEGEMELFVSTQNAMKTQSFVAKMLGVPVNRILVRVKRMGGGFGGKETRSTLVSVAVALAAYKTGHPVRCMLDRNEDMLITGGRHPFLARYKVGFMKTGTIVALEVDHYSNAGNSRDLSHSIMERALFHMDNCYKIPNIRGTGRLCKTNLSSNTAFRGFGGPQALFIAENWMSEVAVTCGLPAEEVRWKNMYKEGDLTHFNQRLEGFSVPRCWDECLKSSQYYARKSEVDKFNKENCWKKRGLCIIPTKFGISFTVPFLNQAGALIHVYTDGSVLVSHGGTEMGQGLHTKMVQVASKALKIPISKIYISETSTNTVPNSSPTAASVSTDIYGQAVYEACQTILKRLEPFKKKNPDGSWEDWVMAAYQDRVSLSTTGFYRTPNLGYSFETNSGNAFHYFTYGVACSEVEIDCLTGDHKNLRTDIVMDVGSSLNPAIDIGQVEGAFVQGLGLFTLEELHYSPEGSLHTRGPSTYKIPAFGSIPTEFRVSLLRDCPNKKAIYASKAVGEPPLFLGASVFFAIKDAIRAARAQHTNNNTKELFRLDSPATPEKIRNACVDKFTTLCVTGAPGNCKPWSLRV
Series [4] can be described thus: Half life for the nitro group loss in xanthine oxidase enzyme assay in 5 %DMF at 0.1 mM; No rection seen. The series is classed as ADME. The conditions noted are these: 100 µM.
A short description of series [5]: Half life for the nitro group loss in xanthime oxidase enzyme assay in 5%DMF with no hypoxanthine control at 0.1 mM; No reaction seen. The series is classed as ADME. To be noted: 100 µM.
Series [6] is described as follows: Half life for the nitro group loss in xanthime oxidase enzyme assay in 5%DMF with no enzyme control at 0.1 mM; No reaction seen. In kind it is ADME. The conditions noted are these: 100 µM.
Series [7] in a line: as §1. In kind it is ADME. The conditions noted are these: 100 µM. The method, boiled down: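 Nitro compound at 100 µM with 4 mM hypoxanthine and 0.2 units/mL cow milk xanthine oxidase, in 0.1 M phosphate/EDTA pH 7.4 containing 5% DMF. Solutions were argon-deoxygenated before the enzyme was injected by gas-tight syringe. Loss of the 326 nm nitroimidazole absorbance was followed by UV/vis, and the half-life derived from the time course.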

One may read the half-life as the time in which the quantity being followed falls by half. A higher half-life goes with slow decline. With `Cc1ncc([N+](=O)[O-])n1CCO` [METRONIDAZOLE], in the series on xanthine oxidase [1], the half-life at 100 µM was above 20 h.
As to `COCC(O)Cn1ccnc1[N+](=O)[O-]` (stereo not drawn) [MISONIDAZOLE], the half-life at 100 µM with xanthine oxidase [2] amounted to 1 h. Further, the Rate in series [3] is reported as 3.7 nM min-1 (unit XOD)-1.
Turning to TCO(PNAO), in series [4], the T1/2 entry is reported as “Not Active”.
Regarding TcO(PnA.O-1-(2-nitroimidazole)), the T1/2 entry in series [5] was “Not Active”; in series [6], “Not Active”; in series [7], 2 h. Besides, in series [3], the Rate is 1.5 nM min-1 (unit XOD)-1.
